Test results published in ChEMBL document CHEMBL1158468, “Synthesis, structure-activity relationships, and in vivo evaluation of N3-phenylpyrazinones as novel corticotropin-releasing factor-1 (CRF1) receptor antagonists” (J Med Chem, 2009).

What was measured:
[1] = molecular target: T1, Corticotropin-releasing factor receptor 1 (Rattus norvegicus, UniProt P35353); assay: Displacement of [125I]Tyr-ovine-CRF from CRF1 receptor in rat frontal cortex homogenate by gamma counting; type: tissue-based
T1 sequence (P35353 whole entry): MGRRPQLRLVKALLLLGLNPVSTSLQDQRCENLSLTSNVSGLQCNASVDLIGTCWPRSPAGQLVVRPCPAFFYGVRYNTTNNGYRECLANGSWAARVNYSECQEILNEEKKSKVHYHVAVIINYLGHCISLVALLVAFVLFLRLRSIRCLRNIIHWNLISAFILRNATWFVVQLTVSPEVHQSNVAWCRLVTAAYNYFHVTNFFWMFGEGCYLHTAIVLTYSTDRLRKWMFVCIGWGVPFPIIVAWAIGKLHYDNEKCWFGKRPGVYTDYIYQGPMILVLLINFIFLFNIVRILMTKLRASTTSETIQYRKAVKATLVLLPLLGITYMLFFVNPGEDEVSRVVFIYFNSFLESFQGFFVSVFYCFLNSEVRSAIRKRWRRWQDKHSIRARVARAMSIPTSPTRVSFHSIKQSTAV
Outline: (§1)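 Washed homogenates of frozen rat frontal cortex (CRF1, 25 μg/well) or porcine choroid plexus (CRF2, 10 μg/well) in 50 mM Hepes pH 7.0, 10 mM MgCl2, 2 mM EGTA, protease inhibitors, 0.005% Triton X-100. Ligand 150 pM 125I-ovine-CRF (CRF1) or 100 pM 125I-sauvagine (CRF2). Incubation 2 h at 21 °C, then filtration and gamma counting. Nonspecific binding: 1 μM CRF1 reference antagonist or 1 μM α-helical CRF(9-41). IC50 from 5- or 10-point curves by nonlinear regression.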

[2] = Displacement of [125I]sauvagine from CRF2 receptor in pig choroid plexus homogenate by gamma counting; type: tissue-based, Sus scrofa; outline: as §1

Row | Compound | IC50 [1] [nM] | IC50 [2] [nM]
1 | CC[C@H](C1CC1)n1cc(Cl)nc(Nc2cc(C)c(C)cc2C)c1=O | 2.4 | 
2 | CC[C@H](C1CC1)n1cc(Cl)nc(Nc2cc(C)c(OC)cc2C)c1=O | 0.27 | 
3 | COc1ccc(Nc2nc(Br)cn([C@H](C)C3CC3)c2=O)c(C(F)(F)F)n1 | 1.2 | 
4 | COC[C@@H](C)n1cc(Cl)nc(Nc2c(C)cc(C)cc2C)c1=O | 12 | 
5 | CC[C@H](C1CC1)n1cc(Cl)nc(Nc2c(Cl)cc(C#N)cc2Cl)c1=O | 1.2 | 
6 | CC[C@H](C1CC1)n1cc(Cl)nc(Nc2ccc(Cl)cc2)c1=O | 180 | 
7 | COC[C@H](C1CC1)n1cc(Cl)nc(Nc2cc(C)c(OC)cc2C)c1=O | 0.29 | > 10000
8 | CCN(c1c(Cl)cc(OC)cc1Cl)c1nccn([C@H](C)C2CC2)c1=O | 34 | 
9 | COCC(COC)n1cc(Cl)nc(Nc2cc(C)c(OC)cc2C)c1=O | 2.1 | 
10 | COC[C@@H](C)n1cc(Cl)nc(Nc2cc(C)c(OC)cc2C)c1=O | 1.7 | 
11 | CCC(CC)Cn1cc(Cl)nc(Nc2cc(C)c(OC)cc2C)c1=O | 76 | 
12 | COc1cc(Cl)c(Nc2nc(Cl)cn([C@H](C)C3CC3)c2=O)c(Cl)c1 | 1.1 | 
